Data published in ChEMBL document CHEMBL4513216, “Probing the Open Global Health Chemical Diversity Library for Multistage-Active Starting Points for Next-Generation Antimalarials” (ACS Infect Dis, 2020).

Assay: Toxicity liver stage against HepG2, at 10uM
Type: cell-based
Set-up: test concentration 10 uM, cell line HepG2-A16-CD81EGFP
Conditions: human, HepG2-A16-CD81EGFP cells; read-out: INHIBITION
How it was run: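 Uninfected HepG2-A16-CD81EGFP cells, 3 × 10^3 per well, 1536-well, plated on prespotted compound at 10 μM final, parasite-free screening media added to match infected plates; puromycin 10 μM positive, DMSO 0.5% negative; run in parallel with 48 h PbLuc assay at 37 °C, 5% CO2; viability by CellTiter-Glo luminescence, normalized to controls.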

Row | SMILES | cytotoxicity at 10 µM
1 | O=C1c2cccnc2OC(CN2CCOCC2)CN1Cc1cccs1 (stereo not given) | -3.35%
2 | COc1ccc(CN2CC(O)CN(C(=O)OCC(C)C)CC2=O)cc1 (stereo not given) | -7.34%
3 | Cc1cc(C)n2c(CCCNS(=O)(=O)c3ccc(F)cc3)nnc2n1 | 2.38%
4 | O=C(c1ccc(Cl)s1)N1CC(c2nc(-c3ccc[nH]c3=O)no2)C1 | -1.26%
5 | CN1CCN([C@@H]2CCN(C(N)=O)[C@H]2Cc2ccccc2)CC1 | 2.41%
6 | CCO[C@@H]1CC[C@H]2[C@H]1OCCN2S(=O)(=O)c1cn(C)cn1 | 5.59%
7 | O=C1CC2(CCN(c3nncs3)C2)CN1c1cncnc1 (stereo not given) | -0.376%
8 | Cc1nnc(N2C[C@H](C(=O)NCc3ccco3)[C@@H]3CCO[C@@H]3C2)s1 | 8.5%
9 | Cc1ccc(C(=O)N2C[C@@H]3COC[C@]3(COCc3cccnc3)C2)cn1 | 0.719%
10 | Cc1ccc(N2N=C(C(=O)NCC3CC3)S(=O)(=O)c3cccnc32)cc1 | 6.72%
11 | O=C(Cn1nc(Br)nc1Br)N1CCOCC1 | -1.14%
12 | O=C1CC(N2CCN(c3ccccc3O)CC2)C(=O)N1Cc1cccs1 (stereo not given) | -0.872%
13 | COCCNC(=O)Cn1cc2c(n1)c(C)nn2C | 4.6%
14 | CN(C)C(=O)CN1CCC(c2c(C(N)=O)sc3ncccc23)C1 (stereo not given) | 8.42%
15 | CC(NC(=O)C(C)(C)C)c1cc(O)nc(-c2cccnc2)n1 (stereo not given) | 6.5%
16 | Cn1ccnc1C(O)c1ccccc1N1CCN(Cc2cccs2)CC1 (stereo not given) | 5.03%
17 | CS(=O)(=O)c1cc(Cl)cnc1C1CCN(C(=O)C2CC2)CC1 | 8.21%
18 | Cc1ncsc1CN1CCOC(C)(C(N)=O)C1 (stereo not given) | 0.267%
19 | C[C@@H]1CN(c2nc(O)cc(Cc3ccccc3F)n2)C[C@H](C)O1 | 5.31%
20 | CC(C)(C)c1ccc2c(c1)CCN2C(=O)c1[nH]c(=O)[nH]c(=O)c1N | 7.22%
21 | Brc1cnc(NCCCOCC2CCOCC2)nc1 | 16.8%
22 | Cc1ccccc1C(O)CNC(=O)Cc1ccc(F)cc1 (stereo not given) | 5.8%

Row | SMILES | cytotoxicity at 10 µM
23 | COCCN(Cc1noc(-c2ccc(OC)cc2)n1)C1CC1 | 5.69%
24 | CC(=O)N1CCCN(CCCSCc2ccccc2)CC1 | -4.53%
25 | CCn1ccnc1CN1CCCN(C(=O)c2cncnc2C)CC1 | 5.65%
26 | CCn1c(=O)n(CCC(=O)N(C)Cc2ccc(C)o2)c2ccccc21 | -2.42%
27 | Cn1c(CO)nnc1SCc1c(F)cccc1Br | -41.2%
28 | CC(NC(=O)NCCC1=CCCCC1)c1nncn1C (stereo not given) | -11.7%
29 | O=C(C1CCCO1)N1CCC(c2nc(-c3ccccc3)n[nH]2)CC1 (stereo not given) | -10.9%
30 | CC(CC(=O)NCCCn1cccn1)c1cccnc1 (stereo not given) | -1.66%
31 | COc1ccc(CNC(=O)CN2CCc3ccccc32)cc1 | 10.5%
32 | COCCC(C)NC(=O)N1CCC(n2ccc(C(F)(F)F)n2)CC1 (stereo not given) | -3.9%
33 | CCSc1cc(C(=O)NCC(C)(C)N(C)C)ccn1 | -13.4%
34 | CCOc1cncc(N(C)CC(=O)NC)n1 | 2.16%
35 | CC(C)c1nc(CSc2nnc(Cn3cncn3)o2)cs1 | 3.19%
36 | O=C(CCc1ccco1)Nc1ccc(Br)cn1 | 81.2%
37 | Cc1cc(CSc2nc(=O)ccn2C(C)C)no1 | 14.9%
38 | CCn1cc(CNCCNc2ncc(Cl)cc2Cl)cn1 | -4.27%
39 | CC(C(=O)Nc1cc(F)ccc1F)N1CCN(Cc2ncc[nH]2)CC1 (stereo not given) | -15.8%
40 | CC(C)(C)OC(=O)N1CSC[C@@H]1C(=O)NCc1ccc(C#N)cc1 | 11.6%
41 | Cc1cc2ncc(C(C)NCc3cccnc3)c(C)n2n1 (stereo not given) | -0.0764%
42 | CN1CCCC(N(C)S(=O)(=O)c2cccc3ncccc23)C1 (stereo not given) | -6.46%
43 | Cc1ccc(-c2noc(C(C)(C)NS(C)(=O)=O)n2)cc1F | 2.77%
44 | c1ccc2[nH]c(C3CCN(Cc4noc(C5CC5)n4)CC3)cc2c1 | 7.67%

Row | SMILES | cytotoxicity at 10 µM
45 | CCn1nc(C)cc1C(=O)N1C[C@@H]2C[C@@H](c3nc(C)cs3)O[C@@H]2C1 | 3.39%
46 | CCn1c(Cn2cncn2)nnc1C1CCN(C2CCOCC2)CC1 | 9.23%
47 | Clc1ccc(-n2cnnc2CCCN2CCOCC2)cc1 | 5.52%
48 | NC(=O)c1cnc2n1CCN(C(=O)c1ccc(Cn3cccc3)cc1)C2 | -1.5%
49 | COCC(=O)N1CCCN(C(=O)C2Cc3ccccc3CN2C)CC1 (stereo not given) | 4.28%
50 | CC(=O)N1CCCn2nc(CNS(=O)(=O)N3CCC(C)CC3)cc2C1 | 9.91%
51 | CNC(=O)Cc1ccc(-n2ccnc2-c2cccc(C(=O)O)c2)cc1 | -7.9%
52 | CC(C)c1cc(CN(C)C(=O)CN2CCCCC2=O)no1 | 8.01%
53 | CN(C)Cc1nc(C(=O)N2CCCC(COc3ccc(F)cc3)C2)cs1 (stereo not given) | -6.09%
54 | O=C(O)[C@@H]1CN(C(=O)c2ccc3nccnc3c2)C[C@H]1c1ccncc1 | -11.3%
55 | COc1cccc2c1OCC(C(=O)NCc1ncc3c(n1)CCC3)C2 (stereo not given) | -8.51%
56 | CC(=O)c1cccc(OCc2cc(C(=O)N3CCCCO3)n[nH]2)c1 | 2.19%
57 | CN(C)c1cnn(CC(=O)N2CCCCCC2)c(=O)c1 | -10.6%
58 | CNc1cc(C)nc(-c2cc(NC3CCNCC3)nc3[nH]ccc23)n1 | -2.98%
59 | COCCN1CCC(CN(CC2CCCO2)C(=O)Cn2cccn2)CC1 (stereo not given) | -3.79%
60 | CCc1nc(N2CCC3(CCC(=O)N(Cc4ccncc4)C3)CC2)no1 | 7.1%
61 | CCn1ncnc1CN1CCC(CNC(=O)c2cccc(C)n2)C1 (stereo not given) | 8.57%
62 | O=C(O)c1nn(CC2CC2)c2c1CN(S(=O)(=O)c1cccnc1)CC2 | 3.16%
63 | CC(C)(C)C(=O)NCCNc1cc(N2CCCC2)ncn1 | -43%
64 | Cc1ccc(OCC(C)NS(C)(=O)=O)cc1C (stereo not given) | 9.98%
65 | Cn1nc2c(c1NC(=O)c1ccc(C3CCCN3C3CCC3)s1)CCC2 (stereo not given) | -5.08%
66 | CN(Cc1cscn1)C1CCCN(c2cccnn2)C1 (stereo not given) | -3.69%

Row | SMILES | cytotoxicity at 10 µM
67 | Cc1cnn(CC2CCCCN2Cc2ncc(C(C)(C)C)o2)c1 (stereo not given) | -3.44%
68 | CC(C)c1nn(C)c(N(C)C)c1CNC(C)c1ccccc1F (stereo not given) | -2.97%
69 | Cc1ccc(CN(Cc2nc3c(cnn3C)c(=O)[nH]2)C2CC2)o1 | -1.92%
70 | N#Cc1cccc(C(=O)N2CCC(Nc3cccnn3)CC2)c1 | -5.17%
71 | CC1CN(CCc2ccccn2)CCN1c1ccc2nncn2n1 (stereo not given) | -3.43%
72 | Cc1ccc(CN(C)C(=O)CN2CCCC(Cn3cncn3)C2)o1 (stereo not given) | -24.4%
73 | CC(C)c1n[nH]c(C2CN(C(=O)c3ncoc3C(C)C)CCO2)n1 (stereo not given) | -7.22%
74 | CC(C)c1noc(C(C)N2CCN(Cc3cccnc3)CC2)n1 (stereo not given) | -5.44%
75 | CC(c1cccc(Cl)c1)N(C)Cc1nc2c(cnn2C)c(=O)[nH]1 (stereo not given) | -10.5%
76 | Cc1cc(C)n(CC2CCCN2C(=O)c2cccn3ccnc23)n1 (stereo not given) | -7.45%
77 | CCCN(CCC)C(=O)CN(C)C1CCc2ccccc21 (stereo not given) | -6.63%
78 | Cc1nc(C)n(CC2CCCCN2CC(=O)Nc2cc(C)on2)n1 (stereo not given) | 2.67%
79 | CC(C)COCCCNC(=O)NCC(O)c1cccc(F)c1 (stereo not given) | -3.1%
80 | COc1ncccc1CNC(=O)Nc1ccc(N(C)C)nc1 | -4.38%
81 | CN1CCC/C1=N\S(=O)(=O)c1ccc(NC(=O)c2ccc(Cl)cc2)cc1 | -0.383%
82 | O=C(c1cccc(CNS(=O)(=O)c2ccc(F)cc2)c1)N1CCCC1 | -8.57%
83 | CCC(CC)C(=O)NCCc1ccn(-c2ccccc2)n1 | -8.8%
84 | CC(Cn1cccn1)NC(=O)NCc1ccoc1 (stereo not given) | 8.59%
85 | CC(C)N(Cc1cccc(Cl)c1)Cc1nc2c(cnn2C)c(=O)[nH]1 | 1.97%
86 | O=C(CCc1cscn1)N1CCCC(c2ccn[nH]2)C1 (stereo not given) | -9.14%
87 | Cc1ccc(CNC(=O)NCc2cccnc2N(C)C)s1 | -4.15%
88 | CCc1nnc2n1CCN(C(=O)C(C)COCc1ccccc1)C2 (stereo not given) | -9.46%

Row | SMILES | cytotoxicity at 10 µM
89 | CC(C)c1nc(C2CCCN2Cc2ccn(C)c(=O)c2)no1 (stereo not given) | -12.2%
90 | CCOc1cc(CNC(=O)N2CCC(Cc3cnn(C)c3)C2)ccn1 (stereo not given) | -8.29%
91 | CC(C)c1ccc(C(O)Cn2c(=O)c(C#N)cn(C3CC3)c2=O)cc1 (stereo not given) | -11.5%
92 | CCc1nc(CN2CCCN(C(=O)C(C)COC)CC2)cs1 (stereo not given) | -0.884%
93 | CN(CCNC(=O)NCc1ccncc1)C1CCCC1 | -2.95%
94 | Cc1cc(CN(C)C(=O)c2ccc(F)cc2Br)no1 | 0.864%
95 | CNC(=O)C1(N2CCC[C@H]2C(=O)NC2CCOCC2)CCOCC1 | 0.705%
96 | Cn1cc(CN2CCC(F)(F)C3(CCN(c4cccnc4)C3)C2)cn1 (stereo not given) | 3.89%
97 | COCCN1C[C@@H]2[C@@H](OC)CCN(Cc3ccc(C)o3)[C@@H]2C1 | -4.42%
98 | Cc1ccc(CN2CCO[C@H]3[C@@H](OCc4cccnc4)CC[C@@H]32)o1 | -0.58%
99 | COc1ncccc1C(=O)N1CC[C@H]2C[C@H](c3nnc(C)[nH]3)O[C@@H]2C1 | 2.4%
100 | Cc1cccc(CN2Cc3ccnn3CC(COCC3CC3)C2)n1 (stereo not given) | 2.13%
101 | COCCN1CCC2(C1)c1ccccc1S(=O)(=O)N2Cc1ccccc1 (stereo not given) | 10.5%
102 | CCN1CCC(N2CCC(C(=O)N(C)C)CC2)CC1 | 0.486%
103 | CN(C)CC(=O)N1CCC2(CCc3cc(-c4cccnc4)ccc32)CC1 | 4.01%
104 | COc1ccc(CN2CCC3(CC2)CC(c2cccnc2)CO3)cc1 (stereo not given) | -0.259%
105 | Cn1cc2c(n1)C(CNCc1ccco1)OCC2 (stereo not given) | -1.54%
106 | CN(Cc1ccco1)[C@@H]1CN(Cc2ccco2)[C@@H]2CCCO[C@H]12 | 1.41%
107 | c1cnc(N2C[C@H]3CC[C@@H](C2)N(Cc2ccsc2)C3)nc1 | 1.2%
108 | COCCN1C(=O)CCC12CCC(NCc1ccc(OC)cc1)CC2 (stereo not given) | 11.5%
109 | COCC(=O)NCC1CCC(c2ccnc3ncnn23)CC1 (stereo not given) | 1.36%
110 | O=C(Cn1ccc(=O)cc1)N1C[C@@H]2CC[C@H]1CN(c1ncccn1)C2 | 4.52%
